Screening results (PubChem)
Sampled rows, rich in hits. Any-hit rate of the full collection: about 1.1%.
Vif inh: inhibitors of HIV Vif. HEK293T cells, Vif self-association by quenched fluorescence, imaging, 24 h. inhibition, % at 7.49 µM. 0.35% of 340,000 active. AID 602346; in the data active = inhibition above about 50%, passing the limit was not always enough
MT1-MMP act inh: inhibitors of human MT1-MMP activation; HT1080 RFP-PRO-GFP cells, GFP/RFP ratio fluorescence, overnight; percent of plate control window, DMSO zero; GFP/RFP ratio change, % at 20 µM; 0.061% of 360,000 active;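 active = GFP/RFP ratio change of at least 30% with cell ATP level not reduced by more than half and red fluorescence within 50% of control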
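Assay system: HT1080 RFP-PRO-GFP cells | Dosing: 20 µM single dose, 1% DMSO | Incubation: Cells overnight before dosing, compound overnight, 37 °C, 5% CO2 | Evaluation: GFP/RFP fluorescence ratio | Control set: DMSO-only wells and HT1080 RFP-L50D-GFP cell wells as references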
NR2E3 ag-1: human photoreceptor-specific nuclear receptor agonism; Q9Y5X4; 0.35% of 360,000 active; inhibition of corepressor binding, % at 3.98 µM; CHO-S Gal4-NCOR/VP16-NR2E3 two-hybrid, luciferase;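 active = inhibition above the mean of all tested compounds plus 3 SD, cut at about 70% in these data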;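 note: 0% = DMSO with NR2E3 transfected cells and 100% = cells lacking NR2E3 construct; higher means lower luciferase signal from less NR2E3 corepressor binding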
Target sequence (Q9Y5X4 whole entry, looked up, the tested form may be a part): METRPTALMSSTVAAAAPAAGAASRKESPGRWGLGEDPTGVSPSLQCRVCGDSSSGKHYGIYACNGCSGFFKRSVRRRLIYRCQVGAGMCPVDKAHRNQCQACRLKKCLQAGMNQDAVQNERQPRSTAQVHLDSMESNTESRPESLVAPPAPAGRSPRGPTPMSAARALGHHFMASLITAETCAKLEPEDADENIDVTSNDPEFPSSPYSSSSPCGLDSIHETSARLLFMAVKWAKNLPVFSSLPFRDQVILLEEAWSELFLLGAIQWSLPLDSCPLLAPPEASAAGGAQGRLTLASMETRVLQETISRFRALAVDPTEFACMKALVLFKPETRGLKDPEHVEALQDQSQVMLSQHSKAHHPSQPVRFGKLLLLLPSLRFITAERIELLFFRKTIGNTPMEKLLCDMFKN
HCV core dimer: HCV core protein dimerization inhibition; inhibition, % at 5 µM; 0.33% of 300,000 active; TR-FRET GST/Flag-core106 dimerization, 1536-well;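 active = inhibition above the mean of all tested compounds plus 3 SD, set per screening campaign, cut at about 45% in these data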
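assay system = GST-tagged and Flag-tagged HCV core protein residues 1-106 | controls = unlabelled core106 and no-GST-core106 wells | incubation = compound-protein-antibody incubation 4 h at 22.5 °C | probe or stimulus = Eu donor and XL665 acceptor anti-tag antibodies | read-out = % inhibition based on acceptor/donor emission ratio | signal = TR-FRET 671 and 617 nm emission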
NR2E3 ag-2: activates human photoreceptor nuclear receptor NR2E3; GST-NR2E3/biotin-RetCOR TR-FRET, 1536-well; inhibition of corepressor binding, % at 4.78 µM; AID 2300; Q9Y5X4; 0.12% of 320,000 active;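 active = percent inhibition above the cutoff of mean plus 3 SD of all tested compounds, set per screening campaign, cut at about 20% in these data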;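 note: 0% = DMSO wells and 100% = biotin wells as full block of FRET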
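Material – GST-tagged NR2E3 plus biotinylated RetCOR corepressor · Quantity – NR2E3 fusion 1.35 nM · Times – 5 h incubation at 4 °C · Medium – pH 7.5 Tris-based buffer · Technique – TR-FRET, Eu(K)-anti-GST donor, streptavidin-D2 acceptor, ex 340, em 617/671 nm · Benchmarks – high control biotin, low control 0.6% DMSO · Format – 1536-well plates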
DAGLB inh: blocks human DAGLB lipase activity. inhibition, % at 5.17 µM. Q8NCG7. 0.059% of 340,000 active. HEK293T DAGLB membrane lysate, EnzChek fluorogenic substrate; in the data active = inhibition above about 34%;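 note: 0% = enzyme with vehicle and 100% = wells lacking enzyme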
An asterisk follows results filed as active; . = no result shown.

SMILES	Vif inh	MT1-MMP act inh	NR2E3 ag-1	HCV core dimer	NR2E3 ag-2	DAGLB inh
Cc1cc(C)cc(NC(=O)N2CCCN(Cc3c(F)cccc3Cl)CC2)c1	-3	-1	-12	2	-3	-5
O=S(=O)(Nc1nc(-c2sccc2Cl)cs1)c1cc(Cl)ccc1Cl	-2	-3	99*	20	7	27
Cc1cccc2cc(CN(CC3CCCO3)C(=O)NC3CCCCC3)c(=O)[nH]c12 (stereo unspecified)	68*	4	-15	6	0	1
Cc1ccc(NC(=S)Nn2cnnc2)c(C)c1	6	-11	11	.	.	-4
CCc1ccccc1NC(=O)CN1C(=O)C2CCCN2c2ncc(Cl)cc21 (stereo unspecified)	-7	-5	-19	24	-2	1
CC(C)c1ccc(NC(=O)C2(C)Cc3c(-c4cccc(C(F)(F)F)c4)ccnc3O2)cc1 (stereo unspecified)	-5	-4	-13	.	.	.
CCCn1nc([N+](=O)[O-])c(C(C#N)c2nc3ccccc3s2)c(Cl)c1=O (stereo unspecified)	.	21	-56	3	3	67*
COC(=O)c1cc(Br)c(N)cc1OC	-5	4	13	0	2	-2
CC(NC(=O)Cc1ccsc1)c1ccc(Cl)cc1Cl (stereo unspecified)	6	-2	-12	2	3	-3
Cc1nn(C)c(C)c1NS(=O)(=O)c1ccc(Cl)cc1	0	4	-15	3	2	-1
O=C(NCCCOc1ccc([N+](=O)[O-])cc1Cl)OCc1ccccc1	3	2	1	.	.	-3
O=c1[nH]c(CN2CCc3ccccc32)nc2scc(-c3cccs3)c12	0	-4	-21	48*	-7	9
O=C(CSCc1cccc(Br)c1)NC1CC1	-5	3	-13	1	-2	-2
O=C(N/N=C/c1ccco1)c1cccc(N2Cc3ccccc3C2)c1	8	-4	-49	63*	0	2
O=S(=O)(Nc1nc2ccccc2nc1NCc1ccco1)c1ccc(Cl)cc1	62*	-4	44	20	1	5
COc1cc(/C(O)=C(\C#N)c2nc3ccccc3[nH]2)cc(OC)c1OC	6	0	17	.	.	2
COc1ccc2[nH]c(CN3CCN(C(C)C)C(CCO)C3)c(C)c2c1 (stereo unspecified)	64*	0	-10	-4	1	-1
CCN(CC)c1ccc(C(=O)OCc2cc(=O)oc3cc(O)ccc23)cc1	-4	-1	9	50*	4	3
N#Cc1ccccc1Cn1cc(/C=N/Nc2ccc([N+](=O)[O-])cn2)c2ccccc21	158*	-51	29	22	3	19
CC(Sc1ncn[nH]1)C(=O)Nc1ccc(Cl)cn1 (stereo unspecified)	4	-2	-12	-4	-5	0
Cc1ccc(OCC(=O)Nc2oc(-c3ccccc3)c(-c3ccccc3)c2C#N)cc1	.	-2	-22	47*	-1	-9
Cn1c(SCC(=O)Nc2sccc2C#N)nnc1-c1ccccc1	-22	-5	-13	49*	-1	0
Cc1cccc(N2CSC3=C(C#N)C(c4ccc(C)o4)CC(=O)N3C2)c1 (stereo unspecified)	.	.	.	84*	4	.
COc1cccc(C2C(C(=O)c3cc4cccc(OC)c4o3)=C(O)C(=O)N2c2cc(C)on2)c1OC (stereo unspecified)	18	5	-52	11	14	3
CC(O)CN(C)CC/C=C1/c2ccccc2CSc2ccccc21 (stereo unspecified)	86*	-1	5	-15	-5	-1
SMILES	Vif inh	MT1-MMP act inh	NR2E3 ag-1	HCV core dimer	NR2E3 ag-2	DAGLB inh
CC12CCC(=O)N1C(C(=O)Nc1nnc(SCc3ccccc3F)s1)CS2 (stereo unspecified)	-1	-4	-33	-1	-3	-1
COc1ccc(CCNC(=O)CCN2C(=O)COc3ccc(C)cc32)cc1OC	-7	6	-6	3	-4	1
Brc1ccc(-c2nnc3sc(CN4CCc5ccccc5C4)cn23)cc1	-18	2	-25	.	.	-1
CCN(CC)S(=O)(=O)c1ccc(OC)c(NC(=O)Cc2cccs2)c1	-4	-2	-14	50*	-2	-1
CCOc1nc(N2CCCCC2)nc(-n2cc(-c3ccccc3)nn2)n1	55*	0	-17	5	-1	-2
O=S1(=O)Nc2c(ccc3cccnc23)-c2ccccc21	-5	18	102*	-10	-2	6
Cc1ccc(C(=O)Nc2cccc(C(F)(F)F)c2)cc1NC(=O)c1csc(-c2ccncc2)n1	-13	-6	-24	4	3	-2
CCN(CC)CC(C)CNC(=O)CC(C(=O)N1CCc2ccccc21)n1ccnc1 (stereo unspecified)	123*	-1	-19	0	3	0
Cn1c(=O)c(C(=O)COC(=O)c2cc(C3CC3)nc3ccccc23)c(N)n(Cc2ccccc2)c1=O	.	.	.	-4	2	.
CN(c1ccccc1)S(=O)(=O)c1ccc(NC(=O)c2ccc(-c3ccccc3)cc2)cc1	4	-5	82*	31	3	-4
Cc1[nH]c(=O)[nH]c(=O)c1S(=O)(=O)N1CCCC(C(=O)N2CCN(c3cccc(C(F)(F)F)c3)CC2)C1 (stereo unspecified)	-2	1	-29	2	3	3
Cc1cccc(C)c1NC(=O)C1(C)CN(S(C)(=O)=O)CC(=O)N1CCc1c[nH]c2ccccc12 (stereo unspecified)	.	8	.	.	.	.
COc1ccccc1NC(=O)c1ccccc1NC(=O)c1ccccn1	51*	1	-27	.	.	-11
Cc1ccc(Cn2c(=N)c(S(=O)(=O)c3ccc(Br)cc3)cc3c(=O)n4ccccc4nc32)cc1	53*	-5	-8	-11	4	1
Cc1ccc(NC(=O)CSC(C)C(=O)OCC(=O)N2CCN(C(=O)c3ccco3)CC2)cc1 (stereo unspecified)	61*	1	-17	0	-4	1
CCCCCn1c(N2CCC(Cc3ccccc3)CC2)nc2c1c(=O)[nH]c(=O)n2C	-7	-8	-1	16	-3	6
CSc1nc(SCC(=O)NCc2ccco2)c2c3c(sc2n1)CN(C)CC3	-2	-3	3	48*	0	0
O=C(Nc1nc(-c2cccs2)c(C(=O)C(F)(F)F)s1)c1ccccc1	.	9	17	-69	12	-5
